STAT1 act = increases IFN-gamma driven STAT1 reporter signal; NIH 3T3 STAT1-luciferase reporter, luminescence; 100% = IFN-gamma alone, no compound; 200,000 compounds, 2.6% hits; activation (% of control), % at 5.5 µM;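 active = activation above the screen-wide mean activation plus 3 SD, cut at about 130% in these data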
FLuc act counter = firefly luciferase counter-screen for stimulation assays. AID 1027. P08659. 200,000 tested, under 10 active. activation factor at 10 µM. ATPlite luciferase biochemical, luminescence, 10 min; 0 = ATP-free wells, 1 = DMSO control;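 active = luciferase activation factor, scaled between plate controls, of at least 2 with compound at 10 µM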
Target sequence (P08659 whole entry, looked up): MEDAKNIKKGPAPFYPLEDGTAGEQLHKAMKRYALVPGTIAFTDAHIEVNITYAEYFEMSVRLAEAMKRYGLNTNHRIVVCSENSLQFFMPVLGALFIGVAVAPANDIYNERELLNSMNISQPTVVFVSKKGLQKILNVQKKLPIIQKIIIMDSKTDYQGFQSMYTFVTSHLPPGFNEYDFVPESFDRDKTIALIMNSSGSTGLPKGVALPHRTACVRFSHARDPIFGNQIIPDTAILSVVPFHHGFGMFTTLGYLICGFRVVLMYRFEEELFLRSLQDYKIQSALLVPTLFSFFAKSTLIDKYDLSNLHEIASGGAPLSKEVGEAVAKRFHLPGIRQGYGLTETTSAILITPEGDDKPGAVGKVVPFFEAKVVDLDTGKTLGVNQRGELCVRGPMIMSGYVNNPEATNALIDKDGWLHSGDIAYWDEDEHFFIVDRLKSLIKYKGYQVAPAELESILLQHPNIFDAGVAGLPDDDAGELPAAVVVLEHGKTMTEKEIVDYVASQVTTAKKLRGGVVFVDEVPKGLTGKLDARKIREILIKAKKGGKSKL
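Assay system: Luciferase/luciferin detection reagent, cell-free biochemical luciferase assay / Read-out: luciferase activation / Benchmarks: No-ATP low control, compound-free enzyme-plus-ATP high control / Medium: PBS buffer for ATP / Detection: luminescence measurement of luciferase light output / Schedule: 10 min at ambient temperature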
NF-kB expr up = NF-kB expression increase, human neuronal cells. NF-kB reporter expression; hits give high values. fold change at 12.5 µM. 190,000 compounds, 1.6% hits. AID 1239; in the data active = fold change above about 3.3
APP 5'UTR act = activates APP 5'UTR luciferase reporter; SH-SY5Y APP 5'UTR luciferase reporter, luminescence; zero percent = DMSO vehicle wells; activation, % at 2 µM; 190,000 compounds, 1% hits; AID 1276;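 active = activation above a set limit, based on mean plus 3 SD of controls, cut at about 140% in these data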
FLuc inhib CS = counter-screen for luciferase assay inhibitors: firefly luciferase inhibition; P08659; ATPLite firefly luciferase biochemical luminescence, 10 min; inhibition, % at 10 µM; 200,000 compounds, 1.5% hits;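 active = inhibition above about 50% when tested at 10 µM, limit read from the data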
Of the large screens only hits and unclear results are named; the others gave an inactive call. In the library only some 4.1% were active in any assay of this set; here they are far more common.

CCCCCOP(=O)(OCCCCC)C1(NS(=O)(=O)c2ccccc2)C=CC(=O)c2ccccc21 (stereo not drawn)	none
Cc1ccc(CC(=O)O/N=C(\N)c2cccc([N+](=O)[O-])c2)cc1	none
CCOCc1nc(N)[nH]c(=O)c1Cc1ccc(OC(C)C)cc1	none
O=C(Nc1nc2ccccc2[nH]1)c1cccs1	NF-kB expr up 3.8, APP 5'UTR act 166, FLuc inhib CS 69
COCCNC(=S)N(C)C1(c2ccccc2Cl)CCCCC1=O (stereo not drawn)	none
Oc1c(Cl)cc(Cl)cc1CNc1ccc(Br)cn1	none
COc1ccc(C(=O)C[n+]2cn(C(F)F)c3ccccc32)c(F)c1	STAT1 act 129.7
Cc1cc(C(=O)O)ccc1N/C=C1\CCCC(C)C1=O (stereo not drawn)	STAT1 act 150, NF-kB expr up 4, APP 5'UTR act 149
CC(=O)NC1(NC(C)=O)CCN(C)CC1	none
Cc1ccccc1Nc1nn2c(=O)c3ccccc3nc2s1	STAT1 act 138
O=C(N/N=C\c1ccc2c(c1)OCO2)c1ccco1	STAT1 act 146.8, FLuc inhib CS 75.1
CCOC(=O)c1[nH]c(C)c(C(=O)c2ccc(C)cc2)c1C	none
O=[N+]([O-])c1cc(/C=N/N/C(=N/c2ccccn2)c2ccccn2)ccc1O	none
CC(=O)/C(=N/Nc1ccccc1C)N1CCOCC1	none
O=S(=O)(c1ccc(F)cc1)N1CCC(N2CCN(c3ccccc3)CC2)CC1	none (no result: FLuc act counter, NF-kB expr up, FLuc inhib CS)
Cc1ccccc1Nc1cccc2nonc12	none
Clc1ccc2nc(N3CCCCC3)[nH]c2c1	STAT1 act 136, NF-kB expr up 5.3
Cc1ccc(-c2nc3ccc(Cl)cc3n2OC(C)C(=O)O)cc1 (stereo not drawn)	STAT1 act 140.9
COc1cccc(C2(CSc3nnc(-c4cc(OC)c(OC)c(OC)c4)o3)OCCO2)c1	none
CCn1ccc(C(=O)Nc2cccc(Cl)c2)n1	STAT1 act 141.0
CCOC(=O)c1c(N)sc(C(=O)Nc2ccccc2F)c1C	NF-kB expr up 7.4, APP 5'UTR act 238, FLuc inhib CS 75
Cc1cccc(NC(=O)c2ccc3c(Cl)c4c(nc3c2)CCCC4)n1	STAT1 act 145, APP 5'UTR act 160, FLuc inhib CS 81
Cc1ccccc1OCCNC(=O)c1ccc2ccccc2n1	STAT1 act 141, APP 5'UTR act 146
O=C1CC(/C=C/c2ccccc2)=Nc2ccccc2N1	STAT1 act 142, NF-kB expr up 4
Cc1csc2nc(CNC(=O)C3CCCCC3)cn12	none
O=C(c1ccc(F)cc1)N1CCN(c2ncccn2)CC1	none
CCCCCCCCn1cnc2c(N)c(C)c(C)cc21	NF-kB expr up 4.54
CC(=O)NC(NC(=S)N1CCCCCC1)C(Cl)(Cl)Cl (stereo not drawn)	none (no result: NF-kB expr up)
Cc1ccc(Cl)cc1NC(=O)COC(=O)C12CC3CC(CC(C3)C1)C2	none
CCOC(=O)c1cnc(SCc2ccc(C)cc2)nc1N	STAT1 act 140.1
O=C(Nc1ccc(N2CCCC2)cc1)c1cccc(F)c1	APP 5'UTR act 230, FLuc inhib CS 59
O=C(NC(=S)NCC1CCCO1)c1ccc(Cl)cc1 (stereo not drawn)	none
O=C(NNc1nc2ccccc2s1)Nc1ccccc1	STAT1 act 138
CC(C)C/C=C1\CCc2c([nH]c3ccccc23)C1=O	STAT1 act 143
Cc1cccc(NC(=O)c2ccccn2)c1C	none
CCCCOC(=O)Nc1ccc(C)c(Cl)c1	STAT1 act 143
CC(C)CN1C(=O)c2ccc(NC(=O)c3ccco3)cc2C1=O	STAT1 act 129.8
Cc1nc2ccc(NC(=O)Cc3ccccc3F)cc2s1	STAT1 act 141, NF-kB expr up 6.8, FLuc inhib CS 54
N/C(=N\O)c1ccc(NC(=O)c2cccs2)cc1	STAT1 act 130
c1ccc2c(c1)CCN(C1=Nc3cccc4cccc1c34)C2	FLuc inhib CS 52
CC(C)(C)n1ncc2c(=O)n(CC(=O)NCc3ccccc3Cl)cnc21	STAT1 act 145, APP 5'UTR act 193
COC(=O)CNC(=O)COC(=O)c1ccc(OC)c([N+](=O)[O-])c1	none
Cc1nn(-c2ccccc2)c(C)c1/C=N/NC(=O)c1cccs1	STAT1 act 140
CC(=O)NS(=O)(=O)c1ccc(NC(=O)CC(C)c2ccccc2)cc1 (stereo not drawn)	none
COc1ccc(N2CCN(C(=O)CN(C)S(=O)(=O)c3cc(C)ccc3OC)CC2)cc1	none
CC12CCC(C(=O)NCc3ccco3)(OC1=O)C2(C)C (stereo not drawn)	none
O=C(O)c1ccc(Nc2cnc3ccccc3n2)cc1	STAT1 act 131
COc1ccc(C)cc1NC(=O)NCc1ccc(F)cc1	FLuc inhib CS 58
Cc1nn(-c2ccccc2)c(C)c1/C=N/NC(=O)c1cc(-c2cccs2)[nH]n1	none
CCC(C)c1ccc(NC(=S)NC(C)C2CCCO2)cc1 (stereo not drawn)	none
O=C(O)c1ccc(N2CCCCS2(=O)=O)cc1	none
COc1ccc(NC(=O)Cc2ccccc2)cn1	none
COc1ccccc1C(=O)O/N=C(\N)c1ccc(Cl)cc1	STAT1 act 140, NF-kB expr up 5.4
CCc1ccc2oc(-c3cccc(N)c3)nc2c1	NF-kB expr up 3.9, FLuc inhib CS 86
COc1ccc2nc(-c3ccc(N)cc3)[nH]c2c1	FLuc inhib CS 65
Cc1nnc(NC(=O)c2ccc3ccccc3n2)s1	STAT1 act 138
CCC(=O)N1CCN(c2ccc(NC(=O)c3ccc4c(c3)OCCO4)cc2)CC1	none (no result: NF-kB expr up)
CC(C)c1nnc(NC(=O)C2CCN(S(=O)(=O)c3ccc(-n4cnnn4)cc3)CC2)s1	none
Cc1ccc2[nH]cc(C(=O)NCc3cccs3)c(=O)c2c1	none
COc1ccc(C(=O)N[C@H](C(=O)Nc2nc3ccccc3[nH]2)C(C)C)cc1	FLuc inhib CS 53
Cc1cccc(NC(=O)c2cnc3n(c2=O)CCS3)c1	STAT1 act 131.7
COc1ccc(-n2ccc(-c3nn(-c4cccc(C(F)(F)F)c4)ccc3=O)n2)cc1	none
Cn1c(N=Nc2ccc(N3CCOCC3)cc2)[n+](C)c2ccccc21	FLuc inhib CS 59
CN(C)c1ccc(C(=O)OCC(=O)NC2CCCCC2)cc1	none
O=c1nc2c(O)cccn2c2c1c(=O)[nH]c1ccccc12	none
Cc1nc(OCc2c(C)noc2C)c2ccccc2n1	none
COc1cccc(/C=N/NC(=O)CNC(=O)c2ccc3c(c2)OCCO3)c1O	none
O=C(Nc1ccc2c(c1)OCCO2)c1cnc2n(c1=O)CCS2	STAT1 act 142.1
Cc1cc(C)c(C#N)c(SCc2nc3ccccc3c(=O)[nH]2)n1	APP 5'UTR act 152.7
COc1ccc(S(=O)(=O)N(NC2=NS(=O)(=O)c3ccccc32)C(=O)C(C)C)cc1	none
Cc1ccc(C(=O)Nc2nc3ccccc3c(=O)s2)cc1	FLuc inhib CS 80

High-throughput results: PubChem BioAssay, several laboratories
